Measured values as given in ChEMBL document CHEMBL4316656, “Antitrypanosomal Activity of Acetogenins Isolated from the Seeds of Porcelia macrocarpa Is Associated with Alterations in Both Plasma Membrane Electric Potential and Mitochondrial Membrane Potential” (J Nat Prod, 2019).
Active and inactive are the calls of the source. The rule behind the calls is not given here.

Key:
Trypanosoma cruzi [1] = experiment: Antitrypanosomal activity against Trypanosoma cruzi trypomastigotes measured after 24 hrs by resazurin dye based assay; assay type: functional, organism-based
In short: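 Cell-derived trypomastigotes, 1 × 10^6/well, exposed 24 h at 37 °C; viability by resazurin read at 570 nm; benznidazole as standard; IC50 calculated.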

Trypanosoma cruzi [2] = experiment: Antitrypanosomal activity against Trypanosoma cruzi amastigotes infected in peritoneal macrophages (unknown origin) measured after 48 hrs by resazurin dye based assay; assay type: functional, organism-based
[3] = Selectivity index, ratio of CC50 for mouse L929 cells to IC50 for Trypanosoma cruzi trypomastigotes; assay type: toxicity; settings: read-out: Ratio CC50/IC50
In short: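 Ratio of the mammalian CC50 (L929, MTT, 48 h) to the IC50 against trypomastigotes (resazurin, 24 h).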

[4] = Cytotoxicity against mouse L929 cells measured after 48 hrs by MTT assay; assay type: cell-based
In short: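 NCTC clone L929 cells, 6 × 10^4/well, incubated with compound 48 h at 37 °C; viability by MTT at 570 nm; CC50 taken as 50% cytotoxic concentration; highest concentration 200 μM.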

[5] = Selectivity index, ratio of CC50 for mouse L929 cells to IC50 for Trypanosoma cruzi amastigotes infected in peritoneal macrophages (unknown origin); assay type: toxicity; settings: read-out: Ratio CC50/IC50
In short: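 Ratio of the L929 CC50 (MTT, 48 h) to the intracellular amastigote IC50 (infected peritoneal macrophages, 48 h).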

Trypanosoma cruzi [6] = experiment: Induction of reactive oxygen species generation in Trypanosoma cruzi trypomastigotes at antitrypanosomal IC50 measured after 60 to 120 mins by H2DCFDA dye based fluorescence assay; assay type: organism-based; settings: in vitro
In short: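 Trypomastigotes incubated with compound at IC50 for 60 and 120 min, then 20 μM H2DCFDA 15 min at 37 °C; fluorescence ex 485/em 520 nm; 10 mM sodium azide positive control, untreated negative; compound background and DMSO controls.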

Trypanosoma cruzi [7] = experiment: Induction of mitochondrial membrane potential depolarization in Trypanosoma cruzi trypomastigotes at antitrypanosomal IC50 measured after 2 hrs by DAPI/Mito tracker red dye based fluorescence microscopic analysis; assay type: functional, organism-based
In short: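 Treated trypomastigotes costained with 10 μM DAPI and 1 μM MitoTracker Red CM-H2XROS, 30 min at 37 °C in the dark, then fluorescence microscopy; CCCP positive control, untreated parasites as reference.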

Trypanosoma cruzi [8] = experiment: Antitrypanosomal activity against Trypanosoma cruzi amastigotes infected in peritoneal macrophages (unknown origin) assessed as elimination of parasite at 100 uM by optical microscopic analysis; assay type: functional, organism-based
In short: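 Peritoneal macrophages infected with T. cruzi trypomastigotes (ratio 10:1) and treated at 100 μM. Infected untreated macrophages served as control. Parasite clearance was judged by optical microscopy at 1000× magnification.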

Trypanosoma cruzi [9] = experiment: Disruption of plasma membrane integrity in Trypanosoma cruzi trypomastigotes at antitrypanosomal IC50 measured after 120 mins by Sytox green dye based fluorescence assay; assay type: functional, organism-based
In short: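 Trypomastigotes (2 × 10^6/well) with 1 μM SYTOX Green, compound at IC50, fluorescence followed 120 min at ex 485/em 520 nm; 0.5% Triton X-100 gives maximal permeabilization; compound background and DMSO controls; duplicates, at least two independent assays.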

Trypanosoma cruzi [10] = experiment: Induction of mitochondrial membrane potential depolarization in Trypanosoma cruzi trypomastigotes at antitrypanosomal IC50 measured after 2 hrs by JC1 dye based flow cytometry; assay type: functional, organism-based
Trypanosoma cruzi [11] = experiment: Induction of plasma membrane electric potential depolarization in Trypanosoma cruzi trypomastigotes at antitrypanosomal IC50 measured after 60 mins by DiSBAC2(3) dye based flow cytometry; assay type: functional, organism-based
In short: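 Trypomastigotes (2 × 10^6/well) exposed at IC50 for 60 min at 37 °C, then 0.2 μM DiSBAC2(3) added and read by flow cytometry; gramicidin D 0.5 μg/mL defined 100%, untreated 0%; at least two independent assays in duplicate.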

[12] = Trypanosoma cruzi, 24 h, read-out: IC50
[13] = Trypanosoma cruzi, 48 h, read-out: IC50

| IC50 (Trypanosoma cruzi [1]) | IC50 (Trypanosoma cruzi [2]) | IC50 (Trypanosoma cruzi [1]; [12]) [µM] | IC50 (Trypanosoma cruzi [2]; [13]) [µM] | SMILES | selectivity ratio [3] | CC50 at 48 h [4] [µM] | selectivity ratio [5] | Activity (Trypanosoma cruzi [6]) | Activity (Trypanosoma cruzi [7]) | Activity (Trypanosoma cruzi [8]) | Activity (Trypanosoma cruzi [9]) | Activity (Trypanosoma cruzi [10]) | Activity (Trypanosoma cruzi [11]) |
| --- | --- | --- | --- | --- | --- | --- | --- | --- | --- | --- | --- | --- | --- |
| Not Active | Not Active | – | – | CCCCCCCCCCCCCCCCCCCC[C@@H]1C(=O)O[C@H](C)[C@@H]1O | – | – | – | – | – | – | – | – | – |
| – | Not Active | 27.6 | – | CCCCCCCCC#CCCCCCCCC(=O)O | > 7.2 | > 200 | – | – | – | – | – | – | – |
| Not Active | Not Active | – | – | CCCCCCCCCCCCCCCCCC(=O)O [STEARIC ACID] | – | – | – | – | – | – | – | – | – |
| – | – | 7.8 | 58.3 | C=CCCCCCCC#CCCCCCCCCCC[C@@H]1C(=O)O[C@H](C)[C@@H]1O | > 25.6 | > 200 | > 3.4 | – | – | – | – | – | – |
| – | – | 0.4 | 23 | C=CCCCCCCC#CCCCCCCCCCCC1=C(O)C(=C)OC1=O | 200 | 80 | 3.5 | Non-Toxic | Active | Active | inactive | Active | Active |
| – | – | 3.6 | 27.7 | C=CCCCCCCC#CCCCCCCCCCCC1=C(O)[C@@H](C)OC1=O | > 55.6 | > 200 | > 7.2 | Non-Toxic | Active | Active | inactive | Active | Active |

| SMILES | IC50 (Trypanosoma cruzi [1]) | IC50 (Trypanosoma cruzi [2]) | IC50 (Trypanosoma cruzi [1]; [12]) [µM] | IC50 (Trypanosoma cruzi [2]; [13]) [µM] | selectivity ratio [3] | CC50 at 48 h [4] [µM] | selectivity ratio [5] | Activity (Trypanosoma cruzi [6]) | Activity (Trypanosoma cruzi [7]) | Activity (Trypanosoma cruzi [8]) | Activity (Trypanosoma cruzi [9]) | Activity (Trypanosoma cruzi [10]) | Activity (Trypanosoma cruzi [11]) |
| --- | --- | --- | --- | --- | --- | --- | --- | --- | --- | --- | --- | --- | --- |
| O=C(Cn1ccnc1[N+](=O)[O-])NCc1ccccc1 [BENZNIDAZOLE] | – | – | 5.5 | 18.7 | – | – | – | – | – | – | – | – | – |
